The values that follow come from ChEMBL document CHEMBL4396947, “Synthesis and characterization of novel isoform-selective IP6K1 inhibitors” (Bioorg Med Chem Lett, 2019).

SMILES strings stand for the structures. Values after ≈ are worked out from the molar mass of the structure shown.

For data set [1], the species on record is Homo sapiens. Put plainly: Inhibition of recombinant human PKBalpha S478G mutant assessed as residual activity at 10 uM using GRPRTSSFAEGKK as substrate incubated for 40 mins in presence of [gamma-33P]ATP at Km concentration by radiometric assay relative to control.
Data set [2] is filed under the species Homo sapiens. Put plainly: Inhibition of recombinant human PAK2 L150F/P225T/A339 deletion/V383I mutant (3 to end residues) assessed as residual activity at 10 uM using KEAKEKRQEQIAKR as substrate incubated for 40 mins in presence of [gamma-33P]ATP at Km concentration by radiometric assay relative to control.
Data set [3] addresses Mitogen-activated protein kinase kinase kinase 5 (Homo sapiens) (UniProt Q99683). Put plainly: Inhibition of recombinant human ASK1 (649 to 946 residues) assessed as residual activity at 10 uM using myelin basic protein as substrate incubated for 40 mins in presence of [gamma-33P]ATP at Km concentration by radiometric assay relative to control.
Data set [4] deals with Inositol hexakisphosphate kinase 3 (Homo sapiens, UniProt Q96PC2). Briefly: Inhibition of IP6K3 (unknown origin) in presence of ATP at Km concentration by Cheng-Prusoff equation analysis. Summed up: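 Purified IP6K isoforms run in the ADP-Glo Max kinase assay with 1 mM ATP. Measured IC50 values converted to Ki with the Cheng-Prusoff equation.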
Inositol hexakisphosphate kinase 3, sequence (Q96PC2 whole entry, canonical isoform): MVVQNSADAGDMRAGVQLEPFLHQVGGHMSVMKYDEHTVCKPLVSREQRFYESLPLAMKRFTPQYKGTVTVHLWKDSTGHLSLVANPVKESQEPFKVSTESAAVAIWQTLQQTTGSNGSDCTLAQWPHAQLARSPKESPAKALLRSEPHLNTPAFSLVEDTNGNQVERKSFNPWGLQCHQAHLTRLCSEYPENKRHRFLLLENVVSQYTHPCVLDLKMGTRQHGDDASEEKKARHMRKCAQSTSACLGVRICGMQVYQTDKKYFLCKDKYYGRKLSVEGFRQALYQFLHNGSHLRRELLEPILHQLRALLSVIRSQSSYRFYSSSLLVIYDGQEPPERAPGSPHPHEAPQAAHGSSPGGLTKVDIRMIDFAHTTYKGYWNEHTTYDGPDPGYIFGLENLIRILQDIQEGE
Data set [5] has as its target Protein kinase C theta type (Homo sapiens) (UniProt Q04759). Briefly: Inhibition of recombinant full length human PKCtheta assessed as residual activity at 10 uM using histone H1 as substrate incubated for 40 mins in presence of [gamma-33P]ATP at Km concentration by radiometric assay relative to control.
Data set [6] addresses Serine/threonine-protein kinase PLK3 (Homo sapiens) (UniProt Q9H4B4). Briefly: Inhibition of recombinant human Plk3 (19 to 301 residues) assessed as residual activity at 10 uM using casein as substrate incubated for 40 mins in presence of [gamma-33P]ATP at Km concentration by radiometric assay relative to control.
Data set [7] deals with Glycogen synthase kinase-3 beta (Homo sapiens), P49841 [UNDEFINED MUTATION]. Put plainly: Inhibition of human recombinant GSK3beta H350L mutant (2 to end residues) assessed as residual activity at 10 uM using YRRAAVPPSPSLSR as substrate incubated for 40 mins in presence of [gamma-33P]ATP at Km concentration by radiometric assay relative to control.
In data set [8] the target is SRSF protein kinase 1 (Homo sapiens) (UniProt Q96SB4). Briefly: Inhibition of recombinant human SRPK1 (2 to end residues) assessed as residual activity at 10 uM using RSRSRSRSRSRSRSR as substrate incubated for 40 mins in presence of [gamma-33P]ATP at Km concentration by radiometric assay relative to control.
SRSF protein kinase 1 (Homo sapiens), sequence (Q96SB4 whole entry, the tested form may be a part, canonical isoform): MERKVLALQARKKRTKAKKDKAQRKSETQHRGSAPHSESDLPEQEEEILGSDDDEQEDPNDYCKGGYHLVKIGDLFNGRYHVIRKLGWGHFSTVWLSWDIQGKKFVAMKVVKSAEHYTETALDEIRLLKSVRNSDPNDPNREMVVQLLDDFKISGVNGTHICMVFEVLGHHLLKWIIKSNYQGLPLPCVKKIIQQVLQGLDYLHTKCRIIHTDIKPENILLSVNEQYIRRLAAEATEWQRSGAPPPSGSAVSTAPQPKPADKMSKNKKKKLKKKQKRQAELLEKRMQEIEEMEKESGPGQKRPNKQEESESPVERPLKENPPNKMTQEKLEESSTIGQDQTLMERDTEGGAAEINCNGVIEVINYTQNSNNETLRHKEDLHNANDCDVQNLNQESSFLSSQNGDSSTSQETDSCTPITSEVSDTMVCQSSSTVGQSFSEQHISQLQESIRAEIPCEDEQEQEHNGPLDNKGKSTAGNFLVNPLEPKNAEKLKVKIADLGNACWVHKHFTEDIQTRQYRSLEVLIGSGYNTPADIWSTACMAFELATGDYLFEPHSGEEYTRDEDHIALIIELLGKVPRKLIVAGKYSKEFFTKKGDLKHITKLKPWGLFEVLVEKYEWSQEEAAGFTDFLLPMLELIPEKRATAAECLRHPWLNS
In data set [9] the target is Casein kinase I isoform gamma-1 (Homo sapiens) (UniProt Q9HCP0). Briefly: Inhibition of recombinant human CK1gamma1 (25 to 355 residues) assessed as residual activity at 10 uM using KRRRALS(p)VAS as substrate incubated for 40 mins in presence of [gamma-33P]ATP at Km concentration by radiometric assay relative to control.
The target in data set [10] is Serine/threonine-protein kinase 17A (Homo sapiens) (UniProt Q9UEE5). Briefly: Inhibition of human full length recombinant DRAK1 assessed as residual activity at 10 uM using KKLNRTLSFAEPG as substrate incubated for 40 mins in presence of [gamma-33P]ATP at Km concentration by radiometric assay relative to control.
Data set [11] has as its target Ephrin type-B receptor 4 (Homo sapiens) (UniProt P54760). Put plainly: Inhibition of recombinant human EPHB4 (561 to end residues) assessed as residual activity at 10 uM using poly (Glu,Tyr) 4:1 as substrate incubated for 40 mins in presence of [gamma-33P]ATP at Km concentration by radiometric assay relative to control.
The target in data set [12] is Casein kinase II subunit alpha' (Homo sapiens) (UniProt P19784). Briefly: Inhibition of recombinant full length human CK2alpha2 assessed as residual activity at 10 uM using RRRDDDSDDD as substrate incubated for 40 mins in presence of [gamma-33P]ATP at Km concentration by radiometric assay relative to control.
A short description of data set [13]: Solubility of compound in pH 7.4 PBS at 100 ug/ml incubated for 2 hrs by LC-MS/MS analysis. In kind it is physicochemical. Conditions: buffer, pH 7.4, 2 h.
The target of data set [14] is PI3K p110 beta/p85 alpha (Homo sapiens) (UniProt P27986+P42338). Briefly: Inhibition of recombinant full length human PI3K p110beta/p85alpha assessed as residual activity at 10 uM incubated for 40 mins in presence of [gamma-33P]ATP at Km concentration by radiometric assay relative to control. It is filed as protein-complex assay.
PI3K p110 beta/p85 alpha (Homo sapiens), sequence (P27986 2-724 limits assumed): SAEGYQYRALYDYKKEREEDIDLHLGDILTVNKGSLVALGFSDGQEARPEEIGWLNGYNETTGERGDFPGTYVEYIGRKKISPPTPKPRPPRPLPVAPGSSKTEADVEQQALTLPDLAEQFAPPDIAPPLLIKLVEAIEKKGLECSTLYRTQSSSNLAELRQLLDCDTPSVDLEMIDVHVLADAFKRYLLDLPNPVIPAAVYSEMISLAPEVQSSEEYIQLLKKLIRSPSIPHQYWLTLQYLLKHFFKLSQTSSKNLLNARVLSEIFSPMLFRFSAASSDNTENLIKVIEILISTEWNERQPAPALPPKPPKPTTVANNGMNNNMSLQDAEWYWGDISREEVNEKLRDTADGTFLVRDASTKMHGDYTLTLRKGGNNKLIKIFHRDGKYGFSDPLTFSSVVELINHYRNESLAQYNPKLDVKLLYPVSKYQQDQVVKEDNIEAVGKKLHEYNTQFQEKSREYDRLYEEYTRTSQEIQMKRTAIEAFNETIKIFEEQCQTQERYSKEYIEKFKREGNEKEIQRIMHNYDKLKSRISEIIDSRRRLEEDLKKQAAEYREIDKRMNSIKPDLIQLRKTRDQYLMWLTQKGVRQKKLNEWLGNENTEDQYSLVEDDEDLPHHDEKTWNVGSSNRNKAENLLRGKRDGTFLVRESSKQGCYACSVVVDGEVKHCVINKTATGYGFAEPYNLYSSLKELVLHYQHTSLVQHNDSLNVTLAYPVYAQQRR
PI3K p110 beta/p85 alpha (Homo sapiens), sequence (P42338 whole entry partner): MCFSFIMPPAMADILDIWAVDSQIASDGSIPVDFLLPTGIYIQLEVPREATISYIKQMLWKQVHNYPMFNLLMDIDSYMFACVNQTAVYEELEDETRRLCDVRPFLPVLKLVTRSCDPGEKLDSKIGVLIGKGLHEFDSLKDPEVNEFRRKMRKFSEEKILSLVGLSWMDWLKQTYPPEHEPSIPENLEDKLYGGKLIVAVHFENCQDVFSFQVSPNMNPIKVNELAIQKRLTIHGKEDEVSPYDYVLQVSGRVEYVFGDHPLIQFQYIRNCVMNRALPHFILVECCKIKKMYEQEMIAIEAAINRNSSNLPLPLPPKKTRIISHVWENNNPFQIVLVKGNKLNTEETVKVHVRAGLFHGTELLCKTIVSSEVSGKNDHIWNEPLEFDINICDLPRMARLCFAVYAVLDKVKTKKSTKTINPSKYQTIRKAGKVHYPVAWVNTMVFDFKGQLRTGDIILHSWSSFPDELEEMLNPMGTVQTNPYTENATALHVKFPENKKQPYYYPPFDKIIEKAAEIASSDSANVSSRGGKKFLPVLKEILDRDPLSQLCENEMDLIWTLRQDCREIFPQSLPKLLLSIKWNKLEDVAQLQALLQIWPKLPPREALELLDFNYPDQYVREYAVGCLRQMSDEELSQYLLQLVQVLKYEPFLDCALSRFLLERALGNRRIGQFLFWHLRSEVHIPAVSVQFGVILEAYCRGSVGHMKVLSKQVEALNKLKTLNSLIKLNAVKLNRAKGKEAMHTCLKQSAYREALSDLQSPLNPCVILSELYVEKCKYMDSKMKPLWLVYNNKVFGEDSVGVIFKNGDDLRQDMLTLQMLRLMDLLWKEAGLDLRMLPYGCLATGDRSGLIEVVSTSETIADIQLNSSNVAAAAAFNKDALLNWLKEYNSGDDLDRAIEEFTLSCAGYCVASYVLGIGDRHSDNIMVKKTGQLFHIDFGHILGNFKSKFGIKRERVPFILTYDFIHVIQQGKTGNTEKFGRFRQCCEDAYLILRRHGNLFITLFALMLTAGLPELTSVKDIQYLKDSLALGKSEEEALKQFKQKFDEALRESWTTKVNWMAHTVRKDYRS
In data set [15] the target is Epidermal growth factor receptor (Homo sapiens) (UniProt P00533). Briefly: Inhibition of recombinant human EGFR (696 to end residues) assessed as residual activity at 10 uM using poly (Glu,Tyr) 4:1 as substrate incubated for 40 mins in presence of [gamma-33P]ATP at Km concentration by radiometric assay relative to control.
Data set [16] addresses CDK9/cyclin T1 (Homo sapiens) (UniProt O60563+P50750). Put plainly: Inhibition of recombinant full length human CDK9/CyclinT1 assessed as residual activity at 10 uM using KTFCGTPEYLAPE as substrate incubated for 40 mins in presence of [gamma-33P]ATP at Km concentration by radiometric assay relative to control. It is filed as protein-complex assay.
Data set [17] is filed under the species Homo sapiens. Put plainly: Inhibition of recombinant human MAPKAPK2 A399G mutant (46 to end residues) assessed as residual activity at 10 uM using KKLNRTLSVA as substrate incubated for 40 mins in presence of [gamma-33P]ATP at Km concentration by radiometric assay relative to control.
The target of data set [18] is Tyrosine-protein kinase JAK2 (Homo sapiens) (UniProt O60674). Briefly: Inhibition of human recombinant JAK2 (808 to end residues) assessed as residual activity at 10 uM using KTFCGTPEYLAPE as substrate incubated for 40 mins in presence of [gamma-33P]ATP at Km concentration by radiometric assay relative to control.
Tyrosine-protein kinase JAK2 (Homo sapiens), sequence (O60674 whole entry): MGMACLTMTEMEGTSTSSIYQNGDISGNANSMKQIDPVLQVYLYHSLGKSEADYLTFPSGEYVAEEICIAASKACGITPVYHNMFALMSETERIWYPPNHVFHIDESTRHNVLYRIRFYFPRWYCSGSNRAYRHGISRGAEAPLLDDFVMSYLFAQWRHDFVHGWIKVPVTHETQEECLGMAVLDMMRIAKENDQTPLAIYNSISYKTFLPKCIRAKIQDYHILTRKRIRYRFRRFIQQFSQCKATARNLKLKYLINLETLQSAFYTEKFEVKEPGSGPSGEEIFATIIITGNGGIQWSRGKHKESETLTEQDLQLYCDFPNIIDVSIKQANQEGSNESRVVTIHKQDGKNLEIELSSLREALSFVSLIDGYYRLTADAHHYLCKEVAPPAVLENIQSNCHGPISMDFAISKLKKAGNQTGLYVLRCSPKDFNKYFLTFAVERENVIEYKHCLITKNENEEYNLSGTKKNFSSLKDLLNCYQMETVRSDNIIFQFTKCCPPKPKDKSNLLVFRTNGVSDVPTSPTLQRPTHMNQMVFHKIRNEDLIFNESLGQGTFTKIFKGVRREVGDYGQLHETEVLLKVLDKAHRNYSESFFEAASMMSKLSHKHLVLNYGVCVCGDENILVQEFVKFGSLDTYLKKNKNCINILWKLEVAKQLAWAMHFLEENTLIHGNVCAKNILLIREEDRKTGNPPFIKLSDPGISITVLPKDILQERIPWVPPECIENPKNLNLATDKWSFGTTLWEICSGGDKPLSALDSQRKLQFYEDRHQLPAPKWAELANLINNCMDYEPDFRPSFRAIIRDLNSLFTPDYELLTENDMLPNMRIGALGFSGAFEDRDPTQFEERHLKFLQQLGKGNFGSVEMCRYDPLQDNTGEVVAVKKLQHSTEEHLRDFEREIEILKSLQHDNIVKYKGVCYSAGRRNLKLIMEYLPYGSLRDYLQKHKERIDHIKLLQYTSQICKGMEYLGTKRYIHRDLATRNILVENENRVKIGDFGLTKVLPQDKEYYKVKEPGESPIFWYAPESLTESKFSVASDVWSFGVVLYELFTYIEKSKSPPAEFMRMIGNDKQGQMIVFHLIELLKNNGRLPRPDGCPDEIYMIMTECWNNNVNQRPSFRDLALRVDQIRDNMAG
Data set [19] addresses Inositol hexakisphosphate kinase 1 (Homo sapiens, UniProt Q92551). Put plainly: Inhibition of IP6K1 (unknown origin) incubated for 30 mins using IP6 as substrate in presence of ATP by ADP-Glo reagent based luminescence assay. The following applies: read-out: IC50. In outline: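 Luminescent ADP-Glo Max format adapted for IP6K, with purified enzyme and ATP at 1 mM, which is consumed as the kinase reaction proceeds. IC50 taken from the resulting inhibition data.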

Data set [20] concerns the target Mitogen-activated protein kinase 14 (Homo sapiens) (UniProt Q16539). Briefly: Inhibition of recombinant full length human SAPK2alpha assessed as residual activity at 10 uM using myelin basic protein as substrate incubated for 40 mins in presence of [gamma-33P]ATP at Km concentration by radiometric assay relative to control.
The target of data set [21] is Platelet-derived growth factor receptor beta (Homo sapiens) (UniProt P09619). Briefly: Inhibition of recombinant human PDGFRbeta (557 to end residues) assessed as residual activity at 10 uM using poly (Glu,Tyr) 4:1 as substrate incubated for 40 mins in presence of [gamma-33P]ATP at Km concentration by radiometric assay relative to control.
Platelet-derived growth factor receptor beta (Homo sapiens), sequence (P09619 whole entry): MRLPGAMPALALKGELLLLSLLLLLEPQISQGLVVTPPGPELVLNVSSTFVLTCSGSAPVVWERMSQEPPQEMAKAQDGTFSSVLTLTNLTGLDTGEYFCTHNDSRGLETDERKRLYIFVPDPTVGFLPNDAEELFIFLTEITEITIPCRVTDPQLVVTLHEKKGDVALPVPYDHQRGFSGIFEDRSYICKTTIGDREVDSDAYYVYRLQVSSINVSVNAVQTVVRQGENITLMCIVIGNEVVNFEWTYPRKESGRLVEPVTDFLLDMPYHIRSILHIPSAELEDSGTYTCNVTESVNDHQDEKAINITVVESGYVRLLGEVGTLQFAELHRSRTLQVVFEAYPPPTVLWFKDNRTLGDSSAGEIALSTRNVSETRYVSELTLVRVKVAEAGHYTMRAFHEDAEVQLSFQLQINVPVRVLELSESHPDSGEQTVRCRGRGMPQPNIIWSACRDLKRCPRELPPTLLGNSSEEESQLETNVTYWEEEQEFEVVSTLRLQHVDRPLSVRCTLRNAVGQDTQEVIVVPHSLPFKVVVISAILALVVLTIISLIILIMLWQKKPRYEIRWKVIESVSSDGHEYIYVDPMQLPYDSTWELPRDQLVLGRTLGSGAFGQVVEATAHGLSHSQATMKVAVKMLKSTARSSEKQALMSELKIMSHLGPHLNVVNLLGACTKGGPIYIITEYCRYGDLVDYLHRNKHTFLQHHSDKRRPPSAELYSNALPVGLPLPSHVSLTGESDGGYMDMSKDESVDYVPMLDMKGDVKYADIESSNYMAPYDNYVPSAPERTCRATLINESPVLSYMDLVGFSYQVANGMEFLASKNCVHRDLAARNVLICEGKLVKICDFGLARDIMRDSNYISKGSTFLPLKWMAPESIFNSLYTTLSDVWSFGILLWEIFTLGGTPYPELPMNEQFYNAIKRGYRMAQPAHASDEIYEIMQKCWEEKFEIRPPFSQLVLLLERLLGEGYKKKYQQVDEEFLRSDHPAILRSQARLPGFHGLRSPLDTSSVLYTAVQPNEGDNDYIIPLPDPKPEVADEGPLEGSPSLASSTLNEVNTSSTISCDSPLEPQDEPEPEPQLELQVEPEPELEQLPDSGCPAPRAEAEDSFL

As to `COc1ccc2c(CCNc3nc(NCc4ccc(=O)[nH]c4)c4nc[nH]c4n3)c[nH]c2c1`, the Activity came to 84% in the data set listed under Homo sapiens [1]; 98% in the data set listed under Homo sapiens [2]; 72% in [3]; 87% in data set [5]; 109% in data set [6]; 63% in [7]. The Activity stood at 91% in data set [8]; 6% in [9]; 69% in data set [10]; 69% in [11]; 100% in [12]; 93% in [14]. Moreover, the Activity in data set [15] is 75%; in data set [16], 79%; in the data set listed under Homo sapiens [17], 102%; in data set [18] it was 96%; in data set [20], 92%; in [21] it was 101%. Moreover, the Ki in [4] came out at 9.62 µM. The same compound returned a solubility in [13] of 51 µg/mL (≈ 118 µM). Moreover, the IC50 in [19] worked out at 0.75 µM.
